# APJ ag – APJ receptor agonism. CHO-K1 APJ PathHunter beta-arrestin, luminescence; 0% DMSO wells, 100% apelin. activation, % at 20 µM. 330,000 compounds, 0.11% hits. AID 2520;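 active = activation more than six SD over the plate average, tested at 20 µM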
#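 Material: CHO-K1 APJ beta-arrestin complementation cell line; Input: cell density 1000 per well; Incubation: compound stimulation 90 min at 25 °C, detection 60 min; Signal: luminescence from split beta-galactosidase complementation, Galacton Star/Emerald II substrate; Controls: DMSO-only wells as negative, 10 nM Apelin-13 as positive control.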
# CXCR6 block – CXCR6 (human) receptor inhibition. 360,000 compounds, 0.36% hits. CHO-K1 PathHunter CXCR6 beta-arrestin, luminescence. inhibition, % at 20 µM. O00574; in the data active = inhibition above about 34%, passing the limit was not always enough;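 also: antagonist mode with CXCL16 agonist at 10 nM final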
# Target sequence (O00574 whole entry, looked up): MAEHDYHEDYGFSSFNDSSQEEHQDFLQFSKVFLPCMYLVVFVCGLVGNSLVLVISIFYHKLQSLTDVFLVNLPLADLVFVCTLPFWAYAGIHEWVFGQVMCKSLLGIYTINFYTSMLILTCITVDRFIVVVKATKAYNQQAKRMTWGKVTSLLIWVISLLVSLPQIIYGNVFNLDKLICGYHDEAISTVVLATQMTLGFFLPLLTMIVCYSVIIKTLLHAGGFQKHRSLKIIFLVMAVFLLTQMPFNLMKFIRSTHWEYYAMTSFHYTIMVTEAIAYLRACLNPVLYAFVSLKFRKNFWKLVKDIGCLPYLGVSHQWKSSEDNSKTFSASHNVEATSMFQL
# APJ antagonist – APJ receptor antagonism. P35414. CHO-K1 APJ beta-arrestin complementation, luminescence. inhibition, % at 20 µM. 330,000 compounds, 0.32% hits. AID 2521;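 active = inhibition above about 40% at 20 µM, limit read from the data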;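 also: cells challenged with 10 nM apelin-13 agonist together with compound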
# CCR6 antagonist – blocks CCL20-driven beta-arrestin recruitment at human CCR6; P51684; CHO-K1 CCR6 PathHunter beta-arrestin, luminescence, CCL20-stimulated; inhibition, % at 20 µM; 340,000 compounds, 0.49% hits;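 active = compounds whose inhibition of the agonist-driven luminescence signal at 20 µM reaches about 50%, limit read from the data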;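 also: cells stimulated with CCL20 at 14 nM final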
# EBI2 block – EBI2 (human) antagonism; EBI2 beta-arrestin recruitment, luminescence, 7a,25-OHC stimulated; inhibition, % at 5 µM; 360,000 compounds, 0.81% hits; AID 651636; in the data active = inhibition above about 38%;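 also: enzyme fragment complementation signal reports receptor beta-arrestin coupling in cells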
# B2AR ag – activates human beta-2 adrenergic receptor causing internalization. 340,000 compounds, 0.43% hits. AID 504454. response, % (no concentration beside the values). Am2.2-beta2AR cells, FAP receptor internalization, flow cytometry;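 active = response above a set limit, near 3 SD of response in nonfluorescent compounds, cut at about 42% in these data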
# APJ antag confirm – confirmation of human APJ apelin receptor antagonists | shares compounds with APJ antagonist | APJ beta-arrestin recruitment, luminescence, antagonist mode | 950 compounds, 66% hits | inhibition, % at 20 µM | AID 2766; in the data active = inhibition above about 50%
# Numbers stand for hits; - = inactive; . = not tested or not shown. In the library only some 1.8% were active in any assay of this set; here they are far more common.
SMILES,APJ ag,CXCR6 block,APJ antagonist,CCR6 antagonist,EBI2 block,B2AR ag,APJ antag confirm
CC(C)C[C@H](NC(=O)c1[nH]cnc1C(=O)Nc1ccc(CNC(=O)OC(C)(C)C)cc1)C(=O)OCc1ccccc1,-,-,-,-,-,-,.
O=C(c1ccco1)N(Cc1cccs1)C1CCS(=O)(=O)C1 (configuration not stated),-,-,46.9,-,-,-,-
O=C1CCCN1CCCNc1nc(NCc2ccccc2)nc2ccsc12,.,-,.,.,-,.,.
CC(C)Cc1nc2oc3c(Cl)ncnc3c2c2c1CCCC2,-,-,-,-,-,-,.
O=C(NCC(c1ccco1)N1CCc2ccccc2C1)c1ccccc1 (configuration not stated),-,-,-,-,-,-,.
Cc1ccc(C(=O)COC(=O)CNS(=O)(=O)c2ccccc2)cc1[N+](=O)[O-],-,-,48,80,-,-,86
CCOC(=O)c1nnc2c(Br)c(-c3ccccc3)nn2c1C,-,-,44.0,-,-,-,-
O=c1ccn(C2CCCCC2)c(=O)[nH]1,.,-,.,.,-,.,.
Oc1ccc2ccccc2c1N=Nc1ccccn1,-,40.6,75.2,63.4,-,-,97.2
CCc1ccc(N2CC(C(=O)Nc3nnc(CC)s3)CC2=O)cc1 (configuration not stated),-,-,61.5,-,-,-,-
Cc1ccnc2nc(C(=O)Nc3cc(Cl)ccc3N3CCOCC3)nn12,-,-,57.0,-,-,-,-
NNc1nc(-c2ccccc2)cc(-c2ccccc2)n1,-,45.0,96.6,62.7,-,-,121.7
FC(F)(F)c1cccc(Sc2nc(-c3ccccc3)nnc2C(F)(F)F)c1,-,46,43,-,-,-,91
CCN(C(=O)COC(=O)c1cccnc1SC)C1CCS(=O)(=O)C1 (configuration not stated),-,-,45,-,-,-,-
Cc1c(N2C(=O)/C(=C\c3ccccc3O)SC2=S)c(=O)n(-c2ccccc2)n1C,-,-,-,-,-,-,.
CCOc1ccc(N=C2NC(=O)S/C2=C\c2ccc(N(C)C)cc2)cc1,-,-,43.0,-,-,-,60.5
CC(C)(C)OC(=O)C[C@@H]1C/C=C\C[C@H](CC(=O)N(CCO)Cc2ccccc2)C(=O)NC[C@@H](c2ccccc2)OC1=O,-,56.1,54.2,56.0,-,-,100.2
Oc1ccc(N=Nc2ccc3c(c2)OCCO3)c2cccnc12,-,-,52,51,-,-,71
CN(C(=S)Oc1ccc(C(=O)Nc2ccccc2)cc1)c1ccccc1,-,-,-,-,-,-,.
COc1ccc(CCN2CC(C(=O)N3CCC(OC)CC3)CCC2=O)cc1 (configuration not stated),-,-,-,-,-,-,.
CCOc1ccc(N(CC(=O)NCCc2ccccc2)S(=O)(=O)c2ccccc2)cc1,-,-,-,-,-,-,.
O=[N+]([O-])c1ccc(O)c(-c2nc(-c3ccccc3)c(-c3cccs3)[nH]2)c1,-,-,42,-,-,-,54
CCC(CC)C(C(=O)NCc1ccccc1)N1CCN(C(=O)C2CCCO2)CC1 (configuration not stated),.,.,.,.,-,.,.
COc1ccccc1N1CCN(CCN2C(=O)C3CCCN3C2=O)CC1 (configuration not stated),-,-,-,-,-,-,.
CSc1ccccc1C(=O)NC1CCCCCC1,-,-,46,-,-,-,-
SMILES,APJ ag,CXCR6 block,APJ antagonist,CCR6 antagonist,EBI2 block,B2AR ag,APJ antag confirm
COc1ccc(C(=O)/C=C/c2cccs2)c(OC(=O)c2cccc([N+](=O)[O-])c2)c1,-,-,-,-,-,-,.
CC(=O)NC(Cc1c[nH]c2ccccc12)C(=O)N1CCN(S(=O)(=O)c2ccccc2)CC1 (configuration not stated),-,-,-,-,-,-,.
Cc1ccc(C(=O)O)cc1NC(=S)NC(=O)c1ccc([N+](=O)[O-])c(C)c1,-,-,40.0,-,-,-,-
COc1ccc(C(C)(C)C)cc1NC(=O)COC(=O)C1=NNC(=O)CC1,-,-,-,-,-,-,.
CC(=O)Nc1ccc(-c2ccnc3c2CC(C)(C(=O)Nc2cccc(Oc4ccccc4)c2)O3)cc1 (configuration not stated),.,-,.,.,-,.,.
CCN(CC)c1ccc(C(=O)NNC(=O)CCl)cc1,-,-,-,-,-,-,.
C[C@H](CO)N1C[C@H](C)[C@@H](CN(C)CC2CC2)Oc2c(NC(=O)Cc3ccccc3)cccc2C1=O,-,-,-,-,-,-,.
COc1ccc(NC(=O)CSc2nnc(-c3ccccn3)n2-c2ccccc2)cc1OC,-,-,40.7,-,-,-,-
COc1ccc(CN2C(=O)C(C)Nc3ncnc(N4CCN(c5ccccc5)CC4)c32)cc1 (configuration not stated),-,68,68,80,-,-,115
CCCCNC(=O)C1C(c2ccc(OC)cc2)=Nc2ccccc2N1C(=O)c1ccncc1 (configuration not stated),.,.,.,.,-,.,.
O=C1NC(Cc2ccccc2)c2nc3cc(Cl)ccc3c(=O)n2-c2ncccc21 (configuration not stated),.,-,.,.,-,.,.
COc1cc(/C=C2/SC(=S)N(C)C2=O)ccc1OC(=O)c1ccco1,-,-,46,-,-,-,-
CCOc1ccc(-c2cc(C(=O)Nc3cccc(C(F)(F)F)c3)[nH]n2)c(C)c1,.,-,.,.,-,.,.
N[C@@H](Cc1ccccc1)C(=O)N1CCC(C(=O)NCC(=O)NCC(=O)O)CC1,-,-,-,-,-,-,.
COCC(=O)Nc1ccc2c(c1)OCC(=O)N2Cc1ccc(C)cc1,-,-,-,-,-,-,.
COc1cc2c3c(cccc3c1)C(=O)N(CCN1CCCC1)C2=O,.,-,.,.,-,.,.
Cc1ccc(-c2nnc(SCC(=O)NNC(=O)COc3cccc4ccccc34)n2C)cc1,-,.,-,.,.,.,.
CCN1CCN(c2cc(C)c3cc(NC(=O)Cc4ccccc4OC)ccc3n2)CC1,-,-,47.8,-,-,-,-
O=C(O)c1ccccc1C(=O)Nc1ccccc1,-,-,-,-,-,-,.
COc1ccc(S(=O)(=O)Cc2ccc(C(=O)NCc3ccccc3OC)o2)cc1,-,-,45,-,-,-,-
CC(C)C(NC(=O)C1CCCCC1)C(=O)NCCc1ccccc1 (configuration not stated),-,-,41.3,-,-,-,-
CCCCCC(=O)Nc1ccc2ccccc2c1,-,-,-,-,-,-,.
COc1cc(/C=C(\C#N)C(=O)c2c[nH]c3ccccc23)cc(OC)c1O,-,46,40,58,-,-,79
COc1ccc(C(C)=O)cc1CN1C(=O)C(C)ON=C1c1cccc(C(F)(F)F)c1 (configuration not stated),.,-,.,.,-,.,.
COc1ccc(N=C2C(=O)Nc3ccc(C)c(Br)c32)cc1,-,82,89,105,-,-,159

# Screening results deposited in PubChem BioAssay by several laboratories.
